{"source": "paper PMC4874862", "about": "(ACS chemical biology, 2016)", "key": {"full-length HIV-1 IN": {"molecular_target": "full-length HIV-1 IN (Human immunodeficiency virus type 1 group M subtype B, UniProt P12497)", "test": "DLS analysis of IN multimerization", "format": "biochemical", "conditions": "500 nM BI/D or 3 µM LEDGF/p75 added to 200 nM IN, 30 min", "in_short": "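Recombinant full-length HIV-1 IN, E. coli-expressed with His or FLAG tag, at 200 nM in filtered 50 mM HEPES pH 7.4, 2 mM DTT, 2 mM MgCl2, 1 M NaCl. Test compound (500 nM) or LEDGF/p75 (3 µM) was added for 30 min. In a sequential arm, compound was added for 30 min, then LEDGF/p75 for 30 min more. DLS was recorded at 25 °C and particle size distribution calculated.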"}, "[1]": {"molecular_target": "FLAG-LEDGF/p75 (full length) (UniProt O75475 1-530)", "sequence (O75475 whole entry)": "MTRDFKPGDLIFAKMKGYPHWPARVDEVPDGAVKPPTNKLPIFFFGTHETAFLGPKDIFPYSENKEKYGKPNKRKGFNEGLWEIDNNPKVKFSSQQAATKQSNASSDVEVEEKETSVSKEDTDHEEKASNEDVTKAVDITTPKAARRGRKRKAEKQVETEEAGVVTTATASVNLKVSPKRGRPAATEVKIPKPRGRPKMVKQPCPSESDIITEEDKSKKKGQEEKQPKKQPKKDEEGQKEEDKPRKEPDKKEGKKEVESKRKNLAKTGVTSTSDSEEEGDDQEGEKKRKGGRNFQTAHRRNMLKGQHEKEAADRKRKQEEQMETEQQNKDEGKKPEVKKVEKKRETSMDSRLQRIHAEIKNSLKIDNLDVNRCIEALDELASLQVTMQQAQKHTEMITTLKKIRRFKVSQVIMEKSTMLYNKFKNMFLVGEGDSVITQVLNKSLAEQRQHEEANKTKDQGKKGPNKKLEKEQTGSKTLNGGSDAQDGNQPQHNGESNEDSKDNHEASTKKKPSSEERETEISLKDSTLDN", "test": "AlphaScreen or HTRF"}}}
{"molecule": "LEDGF/p75: cellular chromatin associated protein, cofactor that binds the HIV-1 IN tetramer; recombinant, His or FLAG tagged", "values": [{"measurement": "estimated particle diameter (DLS) after addition to IN", "setting": "full-length HIV-1 IN", "value": "~ 11 nM"}]}
{"molecule": "6 × His-HIV-1 IN (wild type full-length HIV-1 integrase) (enzyme) FLDGIDKAQEEHEKYHSNWRAMASDFNLPPVVAKEIVASCDKCQLKGEAMHGQVDCSPGIWQLDCTHLEGKVILVAVHVASGYIEAEVIPAETGQETAYFLLKLAGRWPVKTVHTDNGSNFTSTTVKAACWWAGIKQEFGIPYNPQSQGVIESMNKELKKIIGQVRDQAEHLKTAVQMAVFIHNFKRKGGIGGYSAGERIVDIIATDIQTKELQKQITKIQNFRVYYRDSRDPVWKGPAKLLWKGEGAVVIQDNSDIKVVPRRKAKIIRDYGKQMAGDDCVASRQDED", "values": [{"measurement": "Kd", "setting": "[1]", "value": "3.32 ± 0.31", "unit": "nM"}]}
